# Compounds with a hit are over-represented: about 3.4% of the library has one in this group of screens.
# CHRM1 antagonist: human M1 muscarinic receptor antagonists, primary screen, CHO-K1 cells, Fluo-8 calcium fluorescence, 1536-well | Muscarinic acetylcholine receptor M1 (Homo sapiens), P11229 | inhibition, % at 3 µM | CHO-K1 hM1, ACh EC80 antagonist | 360,000 tested, 1.3% active;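 active = percent inhibition above its own plate's cutoff, namely the mean of that plate's compound wells plus 3 SD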;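 also: peak over basal fluorescence ratio during 140 s after agonist addition; 0% = ACh EC80 plus DMSO and 100% = DMSO alone without agonist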
# Target sequence (P11229 whole entry, looked up): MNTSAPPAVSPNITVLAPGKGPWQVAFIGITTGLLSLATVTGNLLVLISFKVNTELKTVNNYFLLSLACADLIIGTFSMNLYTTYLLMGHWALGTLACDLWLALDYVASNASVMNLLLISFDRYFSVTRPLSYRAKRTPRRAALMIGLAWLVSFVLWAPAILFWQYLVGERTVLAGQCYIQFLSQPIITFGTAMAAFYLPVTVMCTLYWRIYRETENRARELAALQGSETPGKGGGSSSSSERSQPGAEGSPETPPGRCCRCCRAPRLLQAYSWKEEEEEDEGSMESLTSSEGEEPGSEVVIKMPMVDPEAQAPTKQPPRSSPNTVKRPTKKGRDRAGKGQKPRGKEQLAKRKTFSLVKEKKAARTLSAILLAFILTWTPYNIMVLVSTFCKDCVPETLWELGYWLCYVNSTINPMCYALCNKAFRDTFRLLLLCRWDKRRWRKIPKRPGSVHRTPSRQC
# TAAR1 agonist: human TAAR1 agonists, primary screen, Fluo-8 calcium fluorescence, CHO RD-HGA16 cells; AID 624467, 2012; 360,000 tested, 0.99% active; vehicle wells 0%, saturating PEA agonist 100%; activation, % at 3 µM;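 active = activation above the mean activation of all test compounds in the run plus 3 SD, cut at about 38% in these data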
#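 Assay system – CHO-derived RD-HGA16 cells with stable Gα16 and human TAAR1 · Compound dosing – one-point dosing at 3 µM (nominal) · Incubation – 17-24 h seeding, 75 min 37 °C dye, 30 min RT · Measured by – kinetic Fluo-8 calcium fluorescence · Control set – DMSO vehicle as 0%, PEA at EC100 as 100% · Repeats – single well for each compound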
# TAAR1 antag: human TAAR1 antagonists, primary screen, Fluo-8 calcium fluorescence, CHO RD-HGA16 cells | inhibition, % at 3 µM | 360,000 tested, 1.5% active | antagonist | Trace amine-associated receptor 1 (Homo sapiens), Q96RJ0;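 active = inhibition above a per-plate cutoff, the mean inhibition of test compounds on that plate plus 3 SD, cut at about 49% in these data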;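 also: 0% = DMSO plus EC80 beta-PEA response and 100% = DMSO alone without agonist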
#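 Test system – hTAAR1-expressing CHO RD-HGA16 cells, Gα16-coupled · Also added – β-PEA at EC80 concentration, post-compound challenge · Compound – 3 µM, single point · Incubation – dye loading 75 min at 37 °C, then 30 min room temperature · Measured by – Fluo-8 intracellular calcium dye fluorescence, real-time kinetic reads · Benchmarks – vehicle and agonist controls · Replicates – singlicate, one well per test compound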
# M1 PAM: human M1 muscarinic receptor positive allosteric modulators, primary screen, CHO-K1 cells, Fluo-8 calcium fluorescence, 1536-well | CHO-K1 hM1, ACh EC20; 0% = ACh EC20, 100% = maximal ACh | activation, % at 3 µM | 360,000 tested, 0.088% active | AID 588819, 2011; in the data active = activation above about 19%, passing the limit was not always enough
# M1 ag: human M1 muscarinic receptor agonists, primary screen, Fluo-8 calcium fluorescence, CHO-K1 cells, HTS; 360,000 tested, 0.33% active; activation, % at 3 µM; CHO-K1 hM1, agonist mode; 0% DMSO, 100% acetylcholine EC100; Muscarinic acetylcholine receptor M1 (Homo sapiens), P11229;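 active = activation above the run's mean compound activation plus 3 SD, cut at about 16% in these data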;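 also: peak over basal fluorescence ratio within a 140 s kinetic read after compound addition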
# TAAR1 ag conf: human TAAR1 agonists, retest of hits, confirmation, Fluo-8 calcium fluorescence, CHO RD-HGA16 cells; shares compounds with TAAR1 agonist; scaled: DMSO 0%, maximal phenethylamine 100%; 2,400 tested, 82% active; AID 651783, 2012; activation, % at 3 µM;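 active = activation above a cutoff set at the run's mean compound activation plus 3 SD, cut at about 39% in these data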
# Ga16 ag counter: nonselective calcium mobilization agonists, CHO-Ga16 cells, counter-screen for hTAAR1 agonist project, cell-based, fluorescence, CHO-Ga16 parental line. shares compounds with TAAR1 agonist. Fluo-8 calcium fluorescence; normalized to maximal ATP response, DMSO zero. activation, % at 3 µM. 2,400 tested, 50% active;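 active = activation above the run cutoff, the mean activation over all tested wells plus 3 SD, cut at about 12% in these data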;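 also: 0% = DMSO wells and 100% = maximal ATP response on the peak over basal ratio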
# TAAR1 desens: TAAR1 desensitization by agonist hits, confirmation, counter-screen for TAAR1 agonist project, cell-based, fluorescence, tachyphylaxis; inhibition, % at 3 µM; AID 651951, 2012; shares compounds with TAAR1 agonist; 2,400 tested, 46% active; CHO RD-HGA16 hTAAR1, Fluo-8 calcium, beta-PEA response inhibition;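 active = inhibition above the run cutoff, the mean inhibition of all test compounds plus 3 SD, cut at about 49% in these data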;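 also: beta-PEA stimulus applied at its EC80; loss of beta-PEA calcium signal after compound pretreatment read as receptor desensitization; 0% = DMSO with beta-PEA at EC80 and 100% = DMSO alone without agonist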
# Ga16 antag count: inhibition of ATP-evoked calcium response in CHO-Ga16 cells, counter-screen for TAAR1 agonist project, cell-based, fluorescence. CHO-Ga16 ATP-induced calcium, Fluo-8 fluorescence. AID 651952, 2012. shares compounds with TAAR1 agonist. 2,400 tested, 39% active. inhibition, % at 3 µM;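 active = inhibition above the plate's mean compound inhibition plus 3 SD, computed per plate, cut at about 22% in these data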;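 also: 0% = EC80 ATP with DMSO and 100% = DMSO wells without ATP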
# Numbers without * were called inactive; . = no result given.
SMILES,CHRM1 antagonist,TAAR1 agonist,TAAR1 antag,M1 PAM,M1 ag,TAAR1 ag conf,Ga16 ag counter,TAAR1 desens,Ga16 antag count
O=[N+]([O-])c1cc(/C=N/n2c(-c3ccncc3)n[nH]c2=S)ccc1Cl,-2,52*,-12,15,13,98*,19*,29,-7
COCCCn1cc(CN2CC(N3CCN(CCO)CC3)CS2(=O)=O)nn1 (stereo unspecified),.,2,-10,.,.,.,.,.,.
CN(C)CCCN(C(=O)/C=C/c1cccs1)c1nc2ccc(F)cc2s1,-2,14,-10,12,3,.,.,.,.
CCOC(=O)c1c(C)[nH]c(C(=O)CN2C(=O)NC(C)(c3ccc(C)cc3)C2=O)c1C (stereo unspecified),2,97*,9,13,22*,102*,50*,58*,33*
COC(=O)C1=C(C)N(Cc2cccc(C(F)(F)F)c2)C(=NCc2ccc3c(c2)OCO3)NC1c1ccccc1 (stereo unspecified),.,43*,48,.,.,47*,14*,31,27*
CC(C)c1[nH]nc2c1C(c1cccc(C(F)(F)F)c1)N(Cc1ccccc1)C2=O (stereo unspecified),.,6,-19,.,.,.,.,.,.
O=C(COC(=O)c1cc(=O)[nH]c2ccccc12)Nc1nccs1,5,3,-2,-2,1,.,.,.,.
CCCOc1ccc(C(=O)NNC(=S)NC(=O)c2ccccc2)cc1,69*,161*,106*,-38,115*,147*,117*,106*,95*
CCN1C(=O)/C(=C\C=C\c2ccccc2[N+](=O)[O-])SC1=S,-6,5,2,11,-10,.,.,.,.
Cc1ccc(NC(=O)COC(=O)c2ccc3c(c2)C(=O)N(CCc2ccccc2)C3=O)c(C)c1,-26,77*,14,7,-3,64*,4,18,-2
CCOC(=O)Nc1ccc2c(c1)N(C(=O)CN1CCN(C)CC1)c1ccccc1CC2,22,2,7,-20,-8,.,.,.,.
CC(=O)Nc1ccc(/C=N/N2C(C)CCCC2C)cc1 (stereo unspecified),-22,2,-16,14,3,.,.,.,.
Cc1ccc(-c2c(C(=O)N/N=C/c3ccc(OC(C)C)cc3)nnn2-c2nonc2N)cc1,0,130*,70*,15,11,125*,94*,57*,46*
COc1cccc(CNC(=O)[C@@H]2CCCN2C(=O)[C@H]2CCCCN2C(=O)c2ccccc2)c1,.,1,-5,.,.,.,.,.,.
CC12CCC(=O)C=C1CCC1C2CCC2(C)C(C(=O)CO)CC(O)C12 (stereo unspecified),-18,1,6,5,0,.,.,.,.
Fc1ccc(-c2cc(C(F)(F)C(F)F)[nH]n2)cc1,14,81*,75*,-7,29*,91*,53*,74*,39*
Cc1ccc(C(=O)NC(=S)NNC(=O)c2cccc([N+](=O)[O-])c2)cc1,-5,83*,17,1,3,101*,75*,62*,35*
